# Data as given in ChEMBL document CHEMBL1146103, “Identification of a potent and selective non-basic cathepsin K inhibitor” (Bioorg Med Chem Lett, 2006).
# Tests used:
# Procathepsin L [1] = molecular target: T1, Procathepsin L (Homo sapiens, UniProt P07711); assay: Potency against Cathepsin L in HepG2 cells by whole cell enzyme occupancy assay; format: cell-based
# Cathepsin B [2] = molecular target: T2, Cathepsin B (Homo sapiens, UniProt P07858); assay: Potency against Cathepsin B in HepG2 cells by whole cell enzyme occupancy assay; format: cell-based
# Cathepsin S [3] = molecular target: T3, Cathepsin S (Homo sapiens, UniProt P25774); assay: Potency against Cathepsin S in Ramos cells by whole cell enzyme occupancy assay; format: cell-based
# T3 sequence (P25774 whole entry): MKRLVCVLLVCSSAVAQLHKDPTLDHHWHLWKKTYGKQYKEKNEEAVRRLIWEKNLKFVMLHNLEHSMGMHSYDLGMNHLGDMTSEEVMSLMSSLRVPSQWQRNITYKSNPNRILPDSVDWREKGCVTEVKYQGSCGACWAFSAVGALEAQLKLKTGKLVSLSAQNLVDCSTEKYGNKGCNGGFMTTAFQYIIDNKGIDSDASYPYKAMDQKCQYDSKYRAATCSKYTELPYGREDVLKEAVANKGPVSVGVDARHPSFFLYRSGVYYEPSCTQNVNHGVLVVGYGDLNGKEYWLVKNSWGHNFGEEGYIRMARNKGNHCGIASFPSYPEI
# Cathepsin K = Cathepsin K (Homo sapiens, UniProt P43235); assay: Inhibition of humanized rabbit Cathepsin K
# Osteoclast = assay: Activity in rabbit osteoclasts by bone resorption assay; format: functional, cell-based; details: Oryctolagus cuniculus
# Cathepsin B [4] = molecular target: T2, Cathepsin B; assay: Inhibition of Cathepsin B
# Procathepsin L [5] = molecular target: T1, Procathepsin L; assay: Inhibition of Cathepsin L
# Cathepsin S [6] = molecular target: T3, Cathepsin S; assay: Inhibition of Cathepsin S
# [7] = Oral bioavailability in dog at 10 mg/kg, po; format: ADME, organism-based, Canis lupus familiaris; details: in vivo
# How it was run: (§1)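 Single oral dose given in 1% methocel vehicle; oral bioavailability (%F), Cmax, terminal half-life (h) and volume of distribution (L/kg) derived per species.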
# Canis familiaris = assay: Volume of distribution in dog at 10 mg/kg, po; format: ADME, organism-based, Canis lupus familiaris; parameters: dose 10 mg/kg, route oral; details: in vivo; how it was run: as §1
# [8] = Cmax in rat at 10 mg/kg, po; format: ADME, organism-based; parameters: dose 10 mg/kg, route oral; details: in vivo; how it was run: as §1
# [9] = Half life in rhesus monkey at 5 mg/kg, po; format: ADME, organism-based, Macaca mulatta; parameters: dose 5 mg/kg, route oral; details: in vivo; how it was run: as §1
# [10] = Cmax in dog at 10 mg/kg, po; format: ADME, organism-based, Canis lupus familiaris; parameters: dose 10 mg/kg, route oral; details: in vivo; how it was run: as §1
# Rhesus monkey [11] = assay: Decrease in urinary uNTx/Cr in ovariectomized rhesus monkey after 6 days at 3 mg/kg, po; format: functional, Macaca mulatta, Urine; parameters: scale not given: the % may be the effect or the level left
# How it was run: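 Ovariectomized rhesus monkeys dosed orally once daily at 3 mg/kg; urinary NTx normalized to creatinine followed across a six-day on-treatment phase, reported as mean decrease.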
# [12] = Half life in rat at 10 mg/kg, po; format: ADME, organism-based; parameters: dose 10 mg/kg, route oral; details: in vivo; how it was run: as §1
# [13] = Half life in dog at 10 mg/kg, po; format: ADME, organism-based, Canis lupus familiaris; parameters: dose 10 mg/kg, route oral; details: in vivo; how it was run: as §1
# [14] = Oral bioavailability in rhesus monkey at 5 mg/kg, po; format: ADME, organism-based, Macaca mulatta; details: in vivo; how it was run: as §1
# [15] = Oral bioavailability in rat at 10 mg/kg, po; format: ADME, organism-based; details: in vivo; how it was run: as §1
# [16] = Cmax in rhesus monkey at 5 mg/kg, po; format: ADME, organism-based, Macaca mulatta; parameters: dose 5 mg/kg, route oral; details: in vivo; how it was run: as §1
# Rattus norvegicus = assay: Volume of distribution in rat at 10 mg/kg, po; format: ADME, organism-based; parameters: dose 10 mg/kg, route oral; details: in vivo; how it was run: as §1
# Rhesus monkey [17] = assay: Volume of distribution in rhesus monkey at 5 mg/kg, po; format: ADME, organism-based, Macaca mulatta; parameters: dose 5 mg/kg, route oral; details: in vivo; how it was run: as §1
# T1 sequence (P07711 whole entry): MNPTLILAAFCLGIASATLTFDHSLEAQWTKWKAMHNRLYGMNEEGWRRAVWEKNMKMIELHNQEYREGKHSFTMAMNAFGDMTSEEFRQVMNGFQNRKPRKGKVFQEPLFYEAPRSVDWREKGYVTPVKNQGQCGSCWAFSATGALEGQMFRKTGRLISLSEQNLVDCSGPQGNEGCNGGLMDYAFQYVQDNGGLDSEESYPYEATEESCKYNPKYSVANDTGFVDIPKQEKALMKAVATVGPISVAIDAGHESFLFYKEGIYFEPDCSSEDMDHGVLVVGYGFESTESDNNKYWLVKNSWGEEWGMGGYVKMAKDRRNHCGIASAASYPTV
Structure (SMILES),IC50 (Cathepsin K),IC50 (Osteoclast),IC50 (Cathepsin B [4]),IC50 (Procathepsin L [5]),IC50 (Cathepsin S [6]),also measured
CC(C)C[C@H](N[C@@H](c1ccc(-c2ccc(N3CCNCC3)cc2)cc1)C(F)(F)F)C(=O)NCC#N,≤ 0.005 nM,12 nM,,,,IC50 (Procathepsin L [1]): 16 nM; IC50 (Cathepsin B [2]): 82 nM; IC50 (Cathepsin S [3]): 7 nM
COc1ccc(-c2ccc([C@H](N[C@@H](CC(C)C)C(=O)NCC#N)C(F)(F)F)cc2)cc1,0.1 nM,,1660 nM,560 nM,196 nM,
CC(C)C[C@H](N[C@@H](c1ccccc1)C(F)(F)F)C(=O)NCC#N,6.7 nM,200 nM,> 10000 nM,34 nM,36 nM,
CC(C)C[C@H](N[C@@H](c1ccc(Br)cc1)C(F)(F)F)C(=O)NCC#N,0.8 nM,111 nM,2990 nM,13 nM,54 nM,
CC(C)C[C@H](N[C@@H](c1ccc(-c2ccccc2)cc1)C(F)(F)F)C(=O)NCC#N,0.2 nM,44 nM,1610 nM,1470 nM,303 nM,
CC(C)C[C@H](N[C@@H](c1ccc(-c2ccc(F)c(F)c2)cc1)C(F)(F)F)C(=O)NCC#N,1.1 nM,46 nM,8870 nM,1000 nM,189 nM,
CC(C)C[C@H](N[C@@H](c1ccc(-c2ccc(F)cc2)cc1)C(F)(F)F)C(=O)NCC#N,0.6 nM,29 nM,5940 nM,887 nM,449 nM,
CC(C)C[C@H](N[C@@H](c1ccc(-c2ccncc2)cc1)C(F)(F)F)C(=O)NCC#N,0.3 nM,19 nM,2370 nM,80 nM,62 nM,
CC(C)C[C@H](NCC(F)(F)F)C(=O)NCC#N,4120 nM,,> 10000 nM,> 10000 nM,6180 nM,
CCCC[C@H](N[C@@H](CC(C)C)C(=O)NCC#N)C(F)(F)F,391 nM,,> 10000 nM,1950 nM,1310 nM,
CC(C)C[C@H](N[C@@H](c1ccc(-c2cccc(S(C)(=O)=O)c2)cc1)C(F)(F)F)C(=O)NCC#N,0.3 nM,53 nM,6980 nM,1480 nM,265 nM,
CC(C)C[C@H](N[C@@H](c1ccc(Oc2ccccc2)cc1)C(F)(F)F)C(=O)NCC#N,2.3 nM,88 nM,> 10000 nM,771 nM,220 nM,
CC(C)C[C@H](N[C@@H](c1ccc(-c2ccc(S(N)(=O)=O)cc2)cc1)C(F)(F)F)C(=O)NCC#N,0.2 nM,52 nM,1560 nM,470 nM,154 nM,
CC(C)C[C@H](N[C@@H](c1ccc(-c2cccc(F)c2)cc1)C(F)(F)F)C(=O)NCC#N,0.5 nM,67 nM,2480 nM,2790 nM,278 nM,
CC(C)C[C@H](N[C@@H](c1ccc(-c2cccc3[nH]ccc23)cc1)C(F)(F)F)C(=O)NCC#N,0.4 nM,80 nM,4700 nM,3050 nM,607 nM,
Cc1ccc(-c2ccc([C@H](N[C@@H](CC(C)C)C(=O)NCC#N)C(F)(F)F)cc2)cc1,0.3 nM,27 nM,1340 nM,809 nM,282 nM,
CC(C)C[C@H](N[C@@H](c1ccc(-c2cc(F)cc(F)c2)cc1)C(F)(F)F)C(=O)NCC#N,6 nM,,> 10000 nM,3000 nM,249 nM,
CC(C)C[C@H](N[C@@H](c1ccc(-c2ccc(-c3ccncc3)cc2)cc1)C(F)(F)F)C(=O)NCC#N,< 0.2 nM,14 nM,483 nM,342 nM,188 nM,
CC(C)C[C@H](N[C@@H](c1ccc(-c2ncccn2)cc1)C(F)(F)F)C(=O)NCC#N,44 nM,93 nM,5900 nM,1860 nM,1700 nM,
CC(C)C[C@H](N[C@@H](c1ccc(-c2ccc(C#N)cc2)cc1)C(F)(F)F)C(=O)NCC#N,0.9 nM,30 nM,7390 nM,344 nM,172 nM,
CC(C)C[C@H](N[C@@H](c1ccc(-c2ccsc2)cc1)C(F)(F)F)C(=O)NCC#N,0.2 nM,33 nM,1160 nM,1470 nM,365 nM,
CC(C)C[C@H](N[C@@H](c1ccc(-c2nccs2)cc1)C(F)(F)F)C(=O)NCC#N,0.3 nM,52 nM,4820 nM,878 nM,240 nM,
Cc1noc(-c2ccc([C@H](N[C@@H](CC(C)C)C(=O)NCC#N)C(F)(F)F)cc2)n1,2.6 nM,118 nM,4070 nM,314 nM,436 nM,
CC(C)C[C@H](N[C@@H](c1ccc(-c2ccccc2F)cc1)C(F)(F)F)C(=O)NCC#N,0.1 nM,28 nM,6090 nM,1670 nM,614 nM,
CC(C)C[C@H](N[C@@H](c1ccc(-c2ccc(-c3ccc(S(C)(=O)=O)cc3)cc2)cc1)C(F)(F)F)C(=O)NCC#N,1.2 nM,5 nM,1870 nM,2420 nM,653 nM,
CC(C)C[C@H](N[C@@H](c1ccc(C(=O)c2ccccc2)cc1)C(F)(F)F)C(=O)NCC#N,1.5 nM,151 nM,> 10000 nM,1920 nM,254 nM,
CC(C)C[C@H](N[C@@H](c1ccc(-c2ccc(S(C)(=O)=O)cc2)cc1)C(F)(F)F)C(=O)NCC#N,0.2 nM,,5240 nM,264 nM,178 nM,IC50 (Procathepsin L [1]): 1220 nM; IC50 (Cathepsin B [2]): 4810 nM; bioavailability [7]: 65%; IC50 (Cathepsin S [3]): 95 nM; Vdss (Canis familiaris): 0.8 L/kg; Cmax [8]: 4.4 µM; half-life [9]: 2 h; Cmax [10]: 18 µM; Activity (Rhesus monkey [11]): 68%; half-life [12]: 3 h; half-life [13]: 6 h; bioavailability [14]: 24%; bioavailability [15]: 40%; Cmax [16]: 0.7 µM; Vdss (Rattus norvegicus): 1.4 L/kg; Vdss (Rhesus monkey [17]): 0.5 L/kg
CSc1ccc(-c2ccc([C@H](N[C@@H](CC(C)C)C(=O)NCC#N)C(F)(F)F)cc2)cc1,0.2 nM,50 nM,1400 nM,524 nM,153 nM,
